ChEMBL document CHEMBL5137084 (J Med Chem, 2022)
Calls of active or inactive are those of the source. The rule behind the calls is not given here.

Legend:
[1] = Prodrug conversion in carboxylesterase 1 knockout C57BL/6 mouse brain assessed as increase in 2,6-Dimethoxy-4-(4-phenyl-5-thiophen-2-yl-1H-imidazol-2-yl)phenol release at 16.62 mg/kg, po administered as single dose measured after 2 hrs by LC-MS/MS analysis; type: ADME, organism-based; conditions: in vivo
[2] = tested on: Mus musculus; test: Antiinflammatory activity against GFAP-EGFP transgenic mouse model assessed as as inhibition of GFP-labeled extracellular vesicle release at 3 to 10 mg/kg, po pretreated with compound for 30 mins followed by IL-1beta injection measured after 4 hrs; type: functional, organism-based; conditions: dose 3-10 mg/kg
Method in brief: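 Euthanized 4 h later. Platelet-free plasma was prepared and GFP+ EVs were captured on anti-GFP antibody-coupled magnetic beads and counted by particle tracking, blinded. Mean ± SEM, one-way ANOVA with Tukey.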

[3] = Prodrug conversion in carboxylesterase 1 knockout C57BL/6 mouse brain assessed as AUC of 2,6-Dimethoxy-4-(4-phenyl-5-thiophen-2-yl-1H-imidazol-2-yl)phenol at 16.62 mg/kg, po administered as single dose measured upto 8 hrs by LC-MS/MS analysis; type: ADME, organism-based; set-up: dose 16.62 mg/kg, time < 8 hrs, route po; conditions: in vivo
[4] = Half life in carboxylesterase 1 knockout C57BL/6 mouse brain at 16.62 mg/kg, po administered as single dose measured upto 8 hrs by LC-MS/MS analysis; type: ADME, organism-based
[5] = Stability in carboxylesterase 1 knockout C57BL/6 mouse plasma assessed as intact compound level at 16.62 mg/kg, po administered as single dose measured upto 8 hrs by LC-MS/MS analysis; type: ADME, organism-based; conditions: read-out: Stability
[6] = Stability in carboxylesterase 1 knockout C57BL/6 mouse brain assessed as intact compound level at 16.62 mg/kg, po administered as single dose measured upto 8 hrs by LC-MS/MS analysis; type: ADME, organism-based; conditions: read-out: Stability
[7] = Protein binding in mouse plasma assessed as free fraction at 3 to 10 mg/kg, po by ultrafiltration assay; type: ADME, organism-based; conditions: dose 3-10 mg/kg
[8] = Metabolic stability of the compound in carboxylesterase 1 knockout mouse brain assessed as parent compound remaining at 10 uM measured after 1 hr in by UPLC analysis; type: ADME, tissue-based
Method in brief: (§1)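 Plasma, or liver or brain homogenised 10-fold in 0.1 M potassium phosphate buffer, from CES1−/− mice. Spiked with 10 μM prodrug (final) and shaken at 37 °C for 1 h, in triplicate. Samples at 0 and 1 h were quenched with three volumes of acetonitrile containing losartan. Intact prodrug was measured by UHPLC-orbitrap MS and expressed as % remaining, mean ± SE.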

[9] = Tmax in carboxylesterase 1 knockout C57BL/6 mouse plasma at 16.62 mg/kg, po administered as single dose measured upto 8 hrs by LC-MS/MS analysis; type: ADME, organism-based
[10] = Half life in carboxylesterase 1 knockout C57BL/6 mouse plasma at 16.62 mg/kg, po administered as single dose measured upto 8 hrs by LC-MS/MS analysis; type: ADME, organism-based
[11] = Metabolic stability of the compound in carboxylesterase 1 knockout mouse liver assessed as parent compound remaining at 10 uM measured after 1 hr in by UPLC analysis; type: ADME, tissue-based; method in brief: as §1
[12] = Prodrug conversion in carboxylesterase 1 knockout C57BL/6 mouse plasma assessed as AUC of 2,6-Dimethoxy-4-(4-phenyl-5-thiophen-2-yl-1H-imidazol-2-yl)phenol at 16.62 mg/kg, po administered as single dose measured upto 8 hrs by LC-MS/MS analysis; type: ADME, organism-based; set-up: time < 8 hrs, dose 16.62 mg/kg, route po; conditions: in vivo
[13] = Prodrug conversion in carboxylesterase 1 knockout C57BL/6 mouse plasma assessed as Cmax of 2,6-Dimethoxy-4-(4-phenyl-5-thiophen-2-yl-1H-imidazol-2-yl)phenol at 16.62 mg/kg, po administered as single dose measured upto 8 hrs by LC-MS/MS analysis; type: ADME, organism-based; set-up: time < 8 hrs, dose 16.62 mg/kg, route po; conditions: in vivo
[14] = Prodrug conversion in carboxylesterase 1 knockout C57BL/6 mouse plasma assessed as increase in 2,6-Dimethoxy-4-(4-phenyl-5-thiophen-2-yl-1H-imidazol-2-yl)phenol release at 16.62 mg/kg, po administered as single dose measured after 2 hrs by LC-MS/MS analysis; type: ADME, organism-based; conditions: in vivo
[15] = Metabolic stability of the compound in carboxylesterase 1 knockout mouse plasma assessed as parent compound remaining at 10 uM measured after 1 hr in by UPLC analysis; type: ADME, cell-free; method in brief: as §1
[16] = Ratio of prodrug conversion in carboxylesterase 1 knockout C57BL/6 mouse brain to plasma assessed as 2,6-Dimethoxy-4-(4-phenyl-5-thiophen-2-yl-1H-imidazol-2-yl)phenol release at 16.62 mg/kg, po administered as single dose measured after 2 hrs by LC-MS/MS analysis; type: ADME, organism-based
[17] = Tmax in carboxylesterase 1 knockout C57BL/6 mouse brain at 16.62 mg/kg, po administered as single dose measured upto 8 hrs by LC-MS/MS analysis; type: ADME, organism-based
[18] = Prodrug conversion in carboxylesterase 1 knockout C57BL/6 mouse brain assessed as Cmax of 2,6-Dimethoxy-4-(4-phenyl-5-thiophen-2-yl-1H-imidazol-2-yl)phenol at 16.62 mg/kg, po administered as single dose measured upto 8 hrs by LC-MS/MS analysis; type: ADME, organism-based; set-up: dose 16.62 mg/kg, time < 8 hrs, route po; conditions: in vivo

For `CCC1CC(N2CCCCC2)CC(CC)N1C(=O)Oc1c(OC)cc(-c2nc(-c3ccccc3)c(-c3cccs3)[nH]2)cc1OC` (stereo not drawn), the Drug metabolism [1] was 61.5 nM, the Activity [2] was “Active” and the AUC [3] was 247 pmol·h/g. It also gave a half-life [4] of 1.8 h, a concentration at 8 h [5] of 0.283 µM and a concentration at 8 h [6] of 0.0352 µM. For the same compound, the fraction unbound [7] was 0.9, the Stability [8] was 100% and the Tmax [9] was 2 h. For the same compound, the half-life [10] was 2.7 h, the Stability [11] was 100% and the AUC [12] was 1047 pmol·h/g. It also gave a Cmax [13] of 190 pmol·h/g, a Drug metabolism [14] of 189.3 nM and a Stability [15] of 92%. It also gave a BPR [16] of 0.24, a Tmax [17] of 2 h and a Cmax [18] of 69 pmol·h/g.
